Source: ChEMBL document CHEMBL1136915 (Bioorg Med Chem Lett, 2009)

Assays:
[1] = Nitric oxide release in phosphate buffer containing 5 mM L-cysteine at pH 7.4 incubated at 37 degC after 1.5 hrs; conditions: pH 7.4, 1.5 h
[2] = Nitric oxide release in phosphate buffer at pH 7.4 incubated at 37 degC after 1.5 hrs; design: concentration or dose not given beside the values; conditions: pH 7.4, 1.5 h
[3] = tested on: Rattus norvegicus; test: Antiinflammatory activity against carrageenan-induced rat inflammation model assessed as inhibition of paw edema at 357 umol/kg, po after 3 hrs; type: functional
In short: (§1)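 Test compound was given orally to rats at the stated dose (µmol/kg), followed by carrageenan-induced paw edema.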

[4] = Selectivity ratio of IC50 for ovine COX1 to IC50 for human COX2
In short: (§2)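 COX inhibition was measured in vitro with an enzyme immunoassay kit. IC50 is the mean of two determinations, with deviation from the mean <10%. COX-2 selectivity index = COX-1 IC50/COX-2 IC50.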

[5] = tested on: Serum; test: Nitric oxide release in rat serum containing phosphate buffer at pH 7.4 incubated at 37 degC after 1.5 hrs; conditions: pH 7.4, 1.5 h
[6] = biological target: T1, Prostaglandin G/H synthase 1 (Ovis aries, UniProt P05979); test: Inhibition of ovine COX1 by enzyme immunoassay
T1 sequence (P05979 whole entry): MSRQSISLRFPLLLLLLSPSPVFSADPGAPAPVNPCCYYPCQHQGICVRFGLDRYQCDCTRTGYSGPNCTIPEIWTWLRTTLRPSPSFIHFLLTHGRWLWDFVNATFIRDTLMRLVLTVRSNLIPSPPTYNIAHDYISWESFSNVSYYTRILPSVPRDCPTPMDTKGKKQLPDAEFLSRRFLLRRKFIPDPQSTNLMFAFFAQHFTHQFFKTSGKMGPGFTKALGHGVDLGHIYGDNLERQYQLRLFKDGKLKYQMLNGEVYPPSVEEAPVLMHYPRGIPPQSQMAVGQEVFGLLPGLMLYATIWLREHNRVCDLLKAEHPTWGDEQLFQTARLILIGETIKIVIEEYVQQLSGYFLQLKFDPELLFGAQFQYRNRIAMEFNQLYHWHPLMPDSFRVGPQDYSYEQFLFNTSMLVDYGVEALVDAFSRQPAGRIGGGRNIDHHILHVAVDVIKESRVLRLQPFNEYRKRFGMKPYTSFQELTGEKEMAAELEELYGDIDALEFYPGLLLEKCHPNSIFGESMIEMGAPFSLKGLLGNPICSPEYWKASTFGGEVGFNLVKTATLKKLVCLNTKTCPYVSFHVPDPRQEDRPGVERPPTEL
In short: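 COX inhibition was measured in vitro with an enzyme immunoassay kit. COX-2 selectivity index = COX-1 IC50/COX-2 IC50.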

[7] = biological target: T2, Prostaglandin G/H synthase 2 (Homo sapiens, UniProt P35354); test: Inhibition of human COX2 by enzyme immunoassay
T2 sequence (P35354 whole entry): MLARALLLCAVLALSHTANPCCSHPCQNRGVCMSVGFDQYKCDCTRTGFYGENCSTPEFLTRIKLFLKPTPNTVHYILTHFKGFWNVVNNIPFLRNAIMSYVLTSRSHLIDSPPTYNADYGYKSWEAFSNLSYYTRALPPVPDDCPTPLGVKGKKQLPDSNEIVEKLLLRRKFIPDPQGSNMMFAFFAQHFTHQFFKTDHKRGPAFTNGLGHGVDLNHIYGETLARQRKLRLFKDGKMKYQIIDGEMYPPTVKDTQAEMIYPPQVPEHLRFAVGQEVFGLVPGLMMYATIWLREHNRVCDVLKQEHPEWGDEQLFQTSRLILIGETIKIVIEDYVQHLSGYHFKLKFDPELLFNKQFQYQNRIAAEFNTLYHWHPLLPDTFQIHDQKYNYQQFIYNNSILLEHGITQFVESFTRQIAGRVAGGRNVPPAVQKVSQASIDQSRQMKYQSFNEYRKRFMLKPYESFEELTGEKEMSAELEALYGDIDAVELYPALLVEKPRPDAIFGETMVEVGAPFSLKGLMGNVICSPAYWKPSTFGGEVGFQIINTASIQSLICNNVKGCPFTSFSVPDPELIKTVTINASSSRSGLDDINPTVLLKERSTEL
In short: as §2

[8] = tested on: Rattus norvegicus; test: Antiinflammatory activity against carrageenan-induced rat inflammation model assessed as inhibition of paw edema at 11.7 umol/kg, po after 3 hrs; type: functional
In short: as §1

[9] = tested on: Rattus norvegicus; test: Antiinflammatory activity against carrageenan-induced rat inflammation model assessed as inhibition of paw edema at 327 umol/kg, po after 3 hrs; type: functional
In short: as §1

[10] = tested on: Rattus norvegicus; test: Antiinflammatory activity against carrageenan-induced rat inflammation model assessed as inhibition of paw edema at 714 umol/kg, po after 3 hrs; type: functional
In short: as §1

| Compound | Activity [1] | Activity [2] | inhibition in vivo at 357 µmol/kg [3] | Ratio IC50 [4] | Activity [5] | IC50 [6] | IC50 [7] | inhibition in vivo at 11.7 µmol/kg [8] | inhibition in vivo at 327 µmol/kg [9] | inhibition in vivo at 714 µmol/kg [10] |
| --- | --- | --- | --- | --- | --- | --- | --- | --- | --- | --- |
| O=[N+]([O-])OCC(CO[N+](=O)[O-])O[N+](=O)[O-] [NITROGLYCERIN] | 10.1% | 2.8% | – | – | – | – | – | – | – | – |
| CC(=O)OCO/N=[N+](\[O-])N1CCC[C@H]1COC(=O)c1ccccc1OC(C)=O | – | 7.4% | 23.7% | > 45 | 50.6% | > 100 µM | 2.2 µM | – | – | – |
| COc1ccc2c(c1)c(CC(=O)OC[C@@H]1CCCN1/[N+]([O-])=N/OCOC(C)=O)c(C)n2C(=O)c1ccc(Cl)cc1 | – | 7.9% | – | > 10 | 80.7% | > 100 µM | 9.3 µM | 53.6% | – | – |
| CC(=O)OCO/N=[N+](\[O-])N1CCC[C@H]1COC(=O)C(C)c1ccc(CC(C)C)cc1 (stereo partly drawn) | – | 4.4% | – | > 15 | 79.5% | > 100 µM | 6.4 µM | – | 57.1% | – |
| CC(C)Cc1ccc(C(C)C(=O)OC(CO[N+](=O)[O-])CO[N+](=O)[O-])cc1 (stereo not drawn) | 6.8% | 3.4% | – | > 58 | – | > 100 µM | 1.7 µM | – | 59.1% | – |
| CC(=O)Oc1ccccc1C(=O)O [ASPIRIN] | – | – | – | – | – | – | – | – | – | 50% |
| COc1ccc2c(c1)c(CC(=O)OC(CO[N+](=O)[O-])CO[N+](=O)[O-])c(C)n2C(=O)c1ccc(Cl)cc1 | 7.4% | 3.8% | – | > 166 | – | > 100 µM | 0.6 µM | 42.2% | – | – |
| [Na+].[O-]/N=[N+](\[O-])N1CCC[C@H]1CO | – | 84.5% | – | – | 84.8% | – | – | – | – | – |
| COc1ccc2c(c1)c(CC(=O)O)c(C)n2C(=O)c1ccc(Cl)cc1 [INDOMETHACIN] | – | – | – | – | – | – | – | 50% | – | – |
| CC(=O)Oc1ccccc1C(=O)OC(CO[N+](=O)[O-])CO[N+](=O)[O-] | 7.8% | 3.6% | 30.5% | > 13 | – | > 100 µM | 7.7 µM | – | – | – |
| CC(C)Cc1ccc(C(C)C(=O)O)cc1 (stereo not drawn) [IBUPROFEN] | – | – | – | – | – | – | – | – | 50% | – |
